Data as given in PubChem BioAssay.
Activity calls are given as the source filed them.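 Rule for the calls, unless noted: active = GFP response above 150% of the DMSO level; inconclusive = fewer than 70 events counted for a yeast strain; inactive = the rest.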

How the values were obtained:
[1] = hit retest on RPL19A-GFP reporter strain – cell-based, S. cerevisiae, flow cytometry, cherry picks, mother/daughter gates, confirmation (AID 2270;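 active = GFP response below 50% of the DMSO control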); conditions: 3 h, at 10 µM, stronger effect = lower value, 100 = same GFP as DMSO wells
[2] = yeast TOR pathway reporter LAP4-GFP change – cell-based, cherry picks, flow cytometry, mother/daughter gates, confirmation (AID 2271;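 active = GFP response above 150% of the DMSO control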;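 note: ratio of sample to DMSO plate mean so 100% equals DMSO level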); conditions: S. cerevisiae LAP4-GFP strain, 3 h, at 10 µM, stronger effect = higher value, 100 means same as DMSO control
Summary of the method: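 Material – Alexa Fluor 633-labelled Saccharomyces cerevisiae GFP-fusion strain, single-plex · Incubation – compound exposure 3 h at 30 °C, end-over-end rotation · Measured by – GFP by flow cytometry · Measure – median GFP fluorescence as percent of plate-mean DMSO wells · Control set – positive rapamycin (400 ng/mL), negative DMSO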

[3] = TOR pathway reporter MEP2-GFP, retest of hits – S. cerevisiae, flow cytometry GFP, cherry picks, confirmation (AID 2272;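 active = GFP response above 150% of the DMSO control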;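 note: ratio of well signal to plate DMSO mean so 100% equals DMSO level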); conditions: S. cerevisiae MEP2-GFP strain, 3 h, at 10 µM, stronger effect = higher value
[4] = yeast AGP1-GFP fluorescence change, single-dose – cell-based, flow cytometry, S. cerevisiae, cherry picks, confirmation (AID 2273);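 note: median GFP channel fluorescence over the whole cell population gate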; conditions: S. cerevisiae AGP1-GFP strain, 3 h, at 10 µM
[5] = TOR pathway CIT2 reporter hit retest – S. cerevisiae, GFP fusion, cherry picks, mother/daughter gates, confirmation (AID 2274); conditions: S. cerevisiae CIT2-GFP strain, flow cytometry, 3 h, at 10 µM, stronger effect = higher value
[6] = measured here: daughter cell gate
[7] = measured here: mother cell gate
[8] = measured here: daughter cell gate response
[9] = measured here: mother cell gate response

Row | Compound | GFP response vs DMSO [1] | GFP response vs DMSO [1, 6] [%] | GFP response vs DMSO [1, 7] [%] | GFP response relative to DMSO [2] | GFP response relative to DMSO [2, 8] [%] | GFP response relative to DMSO [2, 9] [%] | GFP response vs DMSO [3] | GFP response, % of DMSO [4] | GFP response, % of DMSO [5] | GFP response, % of DMSO [5, 6] [%] | GFP response, % of DMSO [5, 7] [%]
1 | CCc1nnc(NC(=O)c2ccc(S(=O)(=O)N(CC)Cc3ccccc3)cc2)o1 | 98.4% (inactive) | 97.8 | 98.8 | 102% (inactive) | 105 | 99.5 | 102% (inactive) | 101% (inactive) | 105% (inactive) | 106 | 104
2 | Cc1ccc(N2C(=O)CC(Sc3ncn[nH]3)C2=O)cc1C (stereo unspecified) | 106% (inactive) | 111 | 101 | 137% (inactive) | 133 | 140 | 109% (inactive) | 100% (inactive) | 104% (inactive) | 112 | 97.3
3 | O=C(Nc1nc(-c2ccc(Cl)cc2)cs1)c1cccnc1 | 96.8% (inactive) | 87.8 | 98.3 | 105% (inactive) | 101 | 104 | 99% (inactive) | 99.4% (inactive) | 95.9% (inactive) | 93.8 | 95.6
4 | CS(=O)(=O)N1N=C(c2ccc3nccnc3c2)CC1c1ccccc1 (stereo unspecified) | 99.8% (inactive) | 102 | 98.2 | 100% (inactive) | 102 | 99.5 | 101% (inactive) | 98.4% (inactive) | 103% (inactive) | 103 | 102
5 | CCOc1ccc(N2C(=O)CC(Sc3nccc(C)n3)C2=O)cc1 (stereo unspecified) | 97.3% (inactive) | 99.3 | 97.3 | 97.7% (inactive) | 97.5 | 97.4 | 103% (inactive) | 102% (inactive) | 100% (inactive) | 97.6 | 102
6 | Cc1cc(=O)oc2c(C(=O)/C=C\c3cccs3)c(O)ccc12 | 98% (inactive) | 100 | 95.3 | 145% (inactive) | 136 | 154 | 107% (inactive) | 101% (inactive) | 95.9% (inactive) | 99.2 | 91.9
7 | CC(=O)SC(C[N+](=O)[O-])c1cn(C(C)=O)c2ccccc12 (stereo unspecified) | 98.6% (inactive) | 102 | 90.1 | 242% (active) | 216 | 236 | 96.8% (inactive) | 98% (inactive) | 94.4% (inactive) | 97.4 | 88.2
8 | O=C(Nc1ccccc1)c1c(F)cccc1F | 103% (inactive) | 103 | 103 | 97% (inactive) | 97.5 | 96.2 | 105% (inactive) | 102% (inactive) | 106% (inactive) | 103 | 107
9 | COc1ccc(C(=O)NNC(=S)NC(=O)/C=C/c2cccs2)cc1 | 106% (inactive) | 109 | 104 | 201% (active) | 173 | 198 | 120% (inactive) | 121% (inactive) | 108% (inactive) | 112 | 100
10 | O=C1c2ccsc2SCCN1Cc1cccc(F)c1 | 96% (inactive) | 95.7 | 96.8 | 103% (inactive) | 102 | 104 | 92.6% (inactive) | 89.9% (inactive) | 87.2% (inactive) | 90.2 | 84.6
11 | CCCc1[nH]nc2c1C(c1ccc(O)cc1OCC)C(C#N)=C(N)O2 (stereo unspecified) | 102% (inactive) | 104 | 100 | 92.9% (inactive) | 99 | 92.3 | 106% (inactive) | 101% (inactive) | 104% (inactive) | 105 | 104
12 | Cc1ccc(NCN2C(=O)C3C4C=CC(C4)C3C2=O)cc1 (stereo unspecified) | 96.4% (inactive) | 97 | 98.1 | 95.3% (inactive) | 93.6 | 96.5 | 97.5% (inactive) | 98.4% (inactive) | 102% (inactive) | 102 | 100
13 | Cc1ccc2c(c1)c1c(c(=O)n(-c3ccccc3C)c(=O)n1CC(=O)NCC1CCCO1)n2C (stereo unspecified) | 98.4% (inactive) | 99.9 | 97.2 | 102% (inactive) | 101 | 101 | 100% (inactive) | 98.3% (inactive) | 103% (inactive) | 103 | 102
14 | CNc1cc(CSC)nc(SCc2ccc(Cl)cc2Cl)n1 | 93.5% (inactive) | 88.6 | 96.1 | 125% (inactive) | 118 | 131 | 102% (inactive) | 90.4% (inactive) | 88.3% (inactive) | 86.2 | 89
15 | O=[N+]([O-])c1cc(F)c2cccnc2c1O | 98.7% (inactive) | 93.3 | 96.7 | 219% (active) | 176 | 204 | 126% (inactive) | 125% (inactive) | 107% (inactive) | 101 | 104
16 | COc1ccccc1C(=O)NNC(=S)NC(=O)c1cccs1 | 116% (inactive) | 126 | 107 | 225% (active) | 181 | 202 | 128% (inactive) | 89.6% (inactive) | 121% (inactive) | 124 | 108
17 | CCC(=O)Nc1nc(C)c(-c2csc(Nc3cccc(C(=O)O)c3)n2)s1 | 97.3% (inactive) | 97.8 | 97.3 | 85.8% (inactive) | 89.8 | 87.3 | 101% (inactive) | 94.8% (inactive) | 100% (inactive) | 101 | 100
18 | CCCN1CCN(C(=O)c2oc3ccccc3c2NC(=O)COc2ccc(OC)cc2)CC1 | 98.6% (inactive) | 100 | 99.8 | 95.4% (inactive) | 96 | 95.1 | 102% (inactive) | 98.1% (inactive) | 105% (inactive) | 106 | 106
19 | CCC(=O)Nc1ccc(NC(=O)c2oc3ccccc3c2C)cc1 | 101% (inactive) | 95 | 96.3 | 99.8% (inactive) | 100 | 101 | 102% (inactive) | 93.9% (inactive) | 103% (inactive) | 99.7 | 102
20 | CSC1=NS(=O)(=O)c2c(C)nn(C)c2S1 | 88.7% (inactive) | 91 | 85.8 | 156% (active) | 159 | 152 | 110% (inactive) | 104% (inactive) | 84.7% (inactive) | 90.5 | 78.1
21 | COc1ccc(NC(=O)/C(Cl)=C(/Cl)S(=O)Cc2ccccc2)cn1 (stereo unspecified) | 104% (inactive) | 114 | 95.5 | 262% (active) | 227 | 243 | 118% (inactive) | 103% (inactive) | 114% (inactive) | 134 | 99.1
22 | O=C(CCc1ccc(S(=O)(=O)N2CCOCC2)cc1)Oc1ccccc1 | 99.6% (inactive) | 101 | 99.2 | 111% (inactive) | 112 | 109 | 123% (inactive) | 97.2% (inactive) | 110% (inactive) | 110 | 109
23 | O=C(c1ccc(OCC2CCCO2)cc1)N1CCN(c2ccccc2)CC1 (stereo unspecified) | 98.7% (inactive) | 98.4 | 98.4 | 104% (inactive) | 102 | 105 | 103% (inactive) | 102% (inactive) | 100% (inactive) | 101 | 100
24 | C[n+]1ccc(/C=C/c2c[nH]c3ccc(F)cc23)cc1 | 101% (inactive) | 99.5 | 102 | 113% (inactive) | 110 | 115 | 120% (inactive) | 104% (inactive) | 110% (inactive) | 108 | 112
25 | O=C(Nc1nc(-c2ccccc2)cs1)c1cccs1 | 99.7% (inactive) | 94.2 | 101 | 101% (inactive) | 100 | 106 | 93.5% (inactive) | 86.9% (inactive) | 97.8% (inactive) | 94.8 | 98.7
26 | N#Cc1ccc(Sc2ccccn2)c([N+](=O)[O-])c1 | 102% (inactive) | 101 | 102 | 102% (inactive) | 105 | 103 | 102% (inactive) | 97.8% (inactive) | 104% (inactive) | 99.7 | 105
